Laboratory results reported in ChEMBL document CHEMBL1122459, “4-(Diphenylmethyl)-1-[(imino)methyl]piperidines as gastric antisecretory agents” (J Med Chem, 1983).

Assays:
[1] = biological target: Muscarinic acetylcholine receptor; test: Displacement of [3H]- quinuclidinyl benzilate from rat brain Muscarinic acetylcholine receptor
Rattus norvegicus [2] = test: Antisecretory activity against acute gastric fistula(AGF) in rat when administered perorally; format: functional; conditions: Stomach, po
Outline: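 Female Sprague-Dawley rats, 120-160 g, fasted ≥18 h; drug or vehicle (0.5% methocel) po 1 h before surgery. Under ether, fundic fistula tube inserted; first 30-min sample discarded, then two 1-h collections. Volume measured, aliquot titrated to pH 7 with 0.01 N NaOH for total acid output. ED50 = dose for 50% inhibition vs controls, least-squares regression; ≥5 rats/group, ≥3 doses.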

Rattus norvegicus [3] = test: Anticholinergic activity against carbachol induced gastric emptying(GE) in rat when administered perorally; format: functional; conditions: Stomach, po
Outline: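 Ten 1-mm polystyrene beads placed in stomach by tube 30 min later; carbachol 80 mcg/kg sc at 1 h post-dose; killed 15 min after. Beads left in stomach counted. ED50 = dose giving 50% inhibition of emptying vs controls, by least-squares regression; ≥5 rats/group, ≥3 dose groups.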

Rattus norvegicus [4] = organism: Rattus norvegicus; test: Relative potency against atropine; format: functional
[5] = Ratio between gastric emptying(GE) and acute gastric fistula(AGF); format: functional, Stomach
Rattus norvegicus [6] = test: Anticholinergic activity against carbachol-induced gastric emptying (GE) in rat when administered perorally; conditions: Stomach, po
Rattus norvegicus [7] = organism: Rattus norvegicus; test: animal or person; conditions: Stomach, po

Row | SMILES | I50 [1] [nM] | ED50 (Rattus norvegicus [2]) [mg/kg] | ED50 (Rattus norvegicus [3]) [mg/kg] | Relative Potency (Rattus norvegicus [4]) | Ratio [5] | ED50 (Rattus norvegicus [6]) [mg/kg] | ED50 (Rattus norvegicus [7]) [mg/kg]
1 | C#CC/N=C/N1CCC(C(c2ccccc2)c2ccccc2)CC1.Cl | 1300 | 5.4 | 8 | 0.19 | 1.48 |  | 
2 | Cl.N=CN1CCC(C(c2ccccc2)c2ccccc2)CC1 | 3 | 0.34 | 0.86 | 81.7 | 2.53 |  | 
3 | C=CC/N=C/N1CCC(C(c2ccccc2)c2ccccc2)CC1 | 490 | 10.4 | 13.2 | 0.51 | 1.27 |  | 
4 | CCC(=N)N1CCC(C(c2ccccc2)c2ccccc2)CC1 | 70 | 54.5 | 20 | 3.61 | 0.37 |  | 
5 | CCCCCCCCCC/N=C/N1CCC(C(c2ccccc2)c2ccccc2)CC1 | 3800 | 7.8 | 43.1 | 0.06 | 5.52 |  | 
6 | CCCCCCC/N=C/N1CCC(C(c2ccccc2)c2ccccc2)CC1.O=C(O)/C=C/C(=O)O | 3300 | 11.5 | 33.4 | 0.08 | 2.9 |  | 
7 | CCCCCC/N=C/N1CCC(C(c2ccccc2)c2ccccc2)CC1.O=C(O)/C=C/C(=O)O | 1900 | 8.34 | 15 | 0.13 | 1.8 |  | 
8 | CC(C)/N=C/N1CCC(C(c2ccccc2)c2ccccc2)CC1.O=C(O)/C=C/C(=O)O | 1600 | 8.6 | 15.1 | 0.15 | 1.76 |  | 
9 | CCCC/N=C/N1CCC(C(c2ccccc2)c2ccccc2)CC1.O=C(O)/C=C/C(=O)O | 1600 | 7.6 | 10.3 | 0.15 | 1.36 |  | 
10 | CCCCCCCCC/N=C/N1CCC(C(c2ccccc2)c2ccccc2)CC1.O=C(O)/C=C/C(=O)O | > 10000 | 10.8 | 40.4 |  | 3.74 |  | 
11 | CCCCCCCC/N=C/N1CCC(C(c2ccccc2)c2ccccc2)CC1.O=C(O)/C=C/C(=O)O | 8600 | 10.9 | 176 | 0.04 | 16.15 |  | 
12 | CN1[C@@H]2CC[C@H]1C[C@@H](OC(=O)C(CO)c1ccccc1)C2 (stereo partly drawn) [ATROPINE] |  | 0.64 | 0.35 |  |  |  | 
13 | CN/C(=N\CCSCc1nc[nH]c1C)NC#N [CIMETIDINE] |  |  |  |  |  | 160 | 7.6
